The target of test [1] is T1, DNA topoisomerase 2-alpha (Homo sapiens, UniProt P11388). Nature of the test: Inhibition of human topoisomerase 2 alpha-mediated relaxation of supercoiled pHOT DNA after 30 mins by agarose gel electrophoresis.
The subject of test [2] is SK-BR-3. Nature of the test: Growth inhibition against human SK-BR-3 cells after 24 hrs by MTT assay. The class given is functional. The following applies: SK-BR-3, 24 h. The gist of the method: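 SK-BR-3 cells in DMEM:F-12 (1:1) with 10% fetal calf serum, L-glutamine, nonessential amino acids and penicillin/streptomycin were seeded at 20 000 cells/well overnight. Drug was added in fresh medium (500 μM to 10 nM) for 24 h at 37 °C/5% CO2. MTT was added for 3 h, detergent solubilization ran overnight at room temperature, then absorbance was read. Values were normalized to untreated wells; GI50 from a sigmoidal fit; triplicate.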

For test [3], the target named is T1, DNA topoisomerase 2-alpha. Nature of the test: Inhibition of human topoisomerase 2 alpha-mediated relaxation of supercoiled pHOT DNA at 100 uM after 30 mins by agarose gel electrophoresis. The essentials:
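Single-concentration gel run at 100 μM drug, added from DMSO stock. Commercial human topo IIα (~2 units) with supercoiled pHOT DNA in reaction buffer (20 μL final), 37 °C for 30 min. The reaction was stopped with SDS plus proteinase K (37 °C, 15 min) and electrophoresed on 1% agarose (5 h, 5 V/cm). Gels were ethidium bromide pre- or post-stained and scored for supercoiled, relaxed and linear DNA.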

Each structure is given as a SMILES string. The source made the active and inactive calls. The calls are words filed in the database; no cut-off is given here.

One may read the IC50 as the concentration needed to halve the response being measured. The low end stands for greater potency in that assay, the high end for weaker potency in that assay. Broadly, the GI50 is the concentration at which growth is held to half of that of the control. A lower GI50 goes with greater sensitivity of the cells.

T1 sequence (P11388 whole entry): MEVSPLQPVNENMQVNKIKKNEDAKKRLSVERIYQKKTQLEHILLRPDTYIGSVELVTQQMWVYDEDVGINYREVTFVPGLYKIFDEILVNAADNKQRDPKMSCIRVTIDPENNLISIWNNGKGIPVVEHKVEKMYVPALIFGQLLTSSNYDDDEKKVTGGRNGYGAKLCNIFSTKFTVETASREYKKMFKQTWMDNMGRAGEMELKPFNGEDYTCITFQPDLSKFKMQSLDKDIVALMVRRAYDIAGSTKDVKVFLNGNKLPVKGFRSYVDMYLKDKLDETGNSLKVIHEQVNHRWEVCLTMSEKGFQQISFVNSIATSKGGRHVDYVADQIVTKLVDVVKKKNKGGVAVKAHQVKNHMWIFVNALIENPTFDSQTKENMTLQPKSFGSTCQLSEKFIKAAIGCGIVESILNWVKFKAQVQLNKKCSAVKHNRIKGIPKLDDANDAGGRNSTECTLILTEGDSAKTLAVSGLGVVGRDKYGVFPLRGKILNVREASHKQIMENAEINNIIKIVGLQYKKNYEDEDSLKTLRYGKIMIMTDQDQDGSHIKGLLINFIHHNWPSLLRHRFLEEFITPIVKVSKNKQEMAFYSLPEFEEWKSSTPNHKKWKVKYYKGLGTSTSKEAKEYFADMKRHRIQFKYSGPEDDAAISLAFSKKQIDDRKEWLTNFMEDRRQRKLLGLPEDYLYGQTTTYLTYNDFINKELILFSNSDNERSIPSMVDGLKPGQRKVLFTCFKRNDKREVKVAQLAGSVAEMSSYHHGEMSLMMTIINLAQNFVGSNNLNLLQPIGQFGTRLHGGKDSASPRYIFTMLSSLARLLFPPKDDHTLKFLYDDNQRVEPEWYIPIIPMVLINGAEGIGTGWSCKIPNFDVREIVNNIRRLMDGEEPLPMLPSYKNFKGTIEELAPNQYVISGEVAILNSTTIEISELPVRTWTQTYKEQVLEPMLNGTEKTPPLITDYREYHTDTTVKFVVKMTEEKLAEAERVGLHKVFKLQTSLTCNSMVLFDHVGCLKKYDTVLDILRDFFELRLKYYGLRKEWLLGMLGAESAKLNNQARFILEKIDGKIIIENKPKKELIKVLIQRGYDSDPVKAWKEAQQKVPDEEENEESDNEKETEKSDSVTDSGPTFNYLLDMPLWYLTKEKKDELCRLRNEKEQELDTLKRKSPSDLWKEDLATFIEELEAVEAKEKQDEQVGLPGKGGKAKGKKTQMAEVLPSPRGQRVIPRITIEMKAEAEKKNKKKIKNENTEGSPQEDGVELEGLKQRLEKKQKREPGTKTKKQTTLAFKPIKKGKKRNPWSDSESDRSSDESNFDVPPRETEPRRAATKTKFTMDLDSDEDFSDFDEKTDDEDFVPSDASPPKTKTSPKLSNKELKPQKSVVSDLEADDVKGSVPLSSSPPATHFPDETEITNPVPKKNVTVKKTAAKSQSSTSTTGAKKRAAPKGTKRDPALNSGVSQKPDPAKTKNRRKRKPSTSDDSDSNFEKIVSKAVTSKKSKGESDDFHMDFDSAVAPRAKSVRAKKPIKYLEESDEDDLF

For the compound `N/C(S)=N/N=C/c1ccccn1`, in test [1], the IC50 was > 100 µM. The compound further registered a GI50 in test [2] of 7.4 µM. Besides, the inhibition entry in test [3] is “inactive”.

In test [1], `CCNC(=S)N/N=C/c1ccccn1` had a 50% inhibitory concentration (IC50) of 94 µM. The concentration for 50% growth inhibition (GI50) in test [2] was 6.3 µM. Also, the inhibition result in test [3] was “Active”.

Regarding `C=CCNC(=S)N/N=C/c1ccccn1`, in test [1], the half-maximal inhibitory concentration (IC50) is > 100 µM. Besides, growth in test [2] was halved (GI50) at 8.1 µM. Besides, the inhibition entry in test [3] was “inactive”.

For `C=CCNC(=S)N/N=C(\C)c1ccccn1`, the half-inhibitory concentration (IC50) in test [1] was > 100 µM. In test [2], this compound displayed a GI50 of 6.1 µM. Also, in test [3], the inhibition entry is “inactive”.

`C/N=C(\S)N/N=C(\C)c1cnccn1`: in test [1], the IC50 was > 100 µM. Besides, the GI50 in test [2] stood at 7.9 µM. Further, in test [3], the inhibition result is “inactive”.

`CNC(=S)N/N=C/c1ccccn1` yielded a half-inhibitory concentration (IC50) in test [1] of 76 µM. Further, the GI50 in test [2] stood at 7.1 µM. In addition, the inhibition result in test [3] was “Active”.

Regarding `CNC(=S)N/N=C(\C)c1ccccn1`, the IC50 in test [1] stood at 92 µM. The 50% growth inhibitory concentration (GI50) in test [2] came to 5.5 µM. Further, in test [3], the inhibition entry was “Active”.

Turning to `CC(C)NC(=S)N/N=C/c1ccccn1`, in test [1], the IC50 is > 100 µM. For the same compound, the GI50 in test [2] turned out to be 7.7 µM. Further, in test [3], the inhibition entry is “inactive”.

In turn, `CCNC(=S)N/N=C(\C)c1ccccn1` came in with a concentration for half-maximal inhibition (IC50) in test [1] of 79 µM. Further, the GI50 in test [2] was 5.9 µM. Besides, in test [3], the inhibition entry is “Active”.

For the compound `S=C(NCc1ccccc1)N/N=C/c1ccccn1`, the IC50 in test [1] was > 100 µM. Also, in test [2], halving of growth (GI50) required 4.6 µM. Also, the inhibition result in test [3] is “inactive”.

`S=C(N/N=C/c1ccccn1)N1CCCC1`: the IC50 in test [1] is > 100 µM. The same compound displayed a 50% growth inhibitory concentration (GI50) in test [2] of 4.3 µM. In addition, the inhibition entry in test [3] was “inactive”.

The values above are taken from ChEMBL document CHEMBL1765066, “Role of metalation in the topoisomerase IIα inhibition and antiproliferation activity of a series of α-heterocyclic-N4-substituted thiosemicarbazones and their Cu(II) complexes” (J Med Chem, 2011).
